UBC13 polyUb: human UBC13 polyubiquitination inhibition | UBC13 polyubiquitin chain formation, TR-FRET | inhibition, % at 20 µM | 0.47% of 330,000 active; in the data active = inhibition above about 45%, passing the limit was not always enough
PREPL inh: human PREPL enzyme inhibition | AID 2751 | 0.68% of 320,000 active | inhibition, % at 5.96 µM | recombinant PREPL, fluorescence polarization activity-based probe; in the data active = inhibition above about 43%;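 note: 0% = enzyme with DMSO and 100% = wells lacking enzyme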
Apaf-1 inh: human Apaf-1 inhibition | O14727 | reconstituted apoptosome caspase-3 activity, DEVD-Rh110 fluorescence | inhibition, % at 20 µM | 0.71% of 330,000 active; active = inhibition of at least 40% at 20 µM;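 note: plate controls were DMSO wells for no effect and DEVD-CHO caspase inhibitor wells for full effect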
Target sequence (O14727 whole entry, looked up): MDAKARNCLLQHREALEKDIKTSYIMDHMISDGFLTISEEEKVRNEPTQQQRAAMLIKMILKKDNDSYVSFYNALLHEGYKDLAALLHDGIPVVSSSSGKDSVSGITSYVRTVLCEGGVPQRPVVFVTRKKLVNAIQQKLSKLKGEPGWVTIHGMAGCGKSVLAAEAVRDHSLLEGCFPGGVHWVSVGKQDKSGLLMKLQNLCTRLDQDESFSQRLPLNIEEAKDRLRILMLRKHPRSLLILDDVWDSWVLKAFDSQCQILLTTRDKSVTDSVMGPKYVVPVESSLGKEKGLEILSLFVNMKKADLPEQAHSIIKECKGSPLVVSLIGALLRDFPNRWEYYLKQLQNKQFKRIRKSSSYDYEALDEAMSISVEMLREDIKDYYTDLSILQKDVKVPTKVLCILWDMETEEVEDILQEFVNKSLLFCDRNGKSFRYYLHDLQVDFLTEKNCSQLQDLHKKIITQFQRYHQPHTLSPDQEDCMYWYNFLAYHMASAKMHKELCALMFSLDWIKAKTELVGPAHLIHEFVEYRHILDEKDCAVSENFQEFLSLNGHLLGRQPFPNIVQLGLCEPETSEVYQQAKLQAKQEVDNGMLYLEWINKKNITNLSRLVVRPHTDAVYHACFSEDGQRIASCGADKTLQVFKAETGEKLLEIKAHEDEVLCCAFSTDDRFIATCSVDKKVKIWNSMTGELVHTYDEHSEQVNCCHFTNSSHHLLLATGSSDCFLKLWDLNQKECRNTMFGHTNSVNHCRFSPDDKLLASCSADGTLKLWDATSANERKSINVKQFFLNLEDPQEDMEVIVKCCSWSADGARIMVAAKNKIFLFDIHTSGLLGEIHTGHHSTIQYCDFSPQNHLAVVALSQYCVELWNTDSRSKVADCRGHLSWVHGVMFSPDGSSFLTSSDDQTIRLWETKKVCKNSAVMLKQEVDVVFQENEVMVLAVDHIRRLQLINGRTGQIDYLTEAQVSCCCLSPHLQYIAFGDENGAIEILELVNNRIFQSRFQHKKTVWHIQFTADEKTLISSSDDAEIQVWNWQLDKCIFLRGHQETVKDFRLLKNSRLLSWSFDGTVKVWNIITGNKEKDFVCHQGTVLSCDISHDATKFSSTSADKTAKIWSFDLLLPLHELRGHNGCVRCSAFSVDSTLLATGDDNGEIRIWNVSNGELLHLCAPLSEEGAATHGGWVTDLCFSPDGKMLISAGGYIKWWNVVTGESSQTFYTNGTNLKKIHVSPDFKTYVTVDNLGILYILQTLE
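System – cell-free apoptosome with Apaf-1, procaspase-3 and caspase-9 · Buffer or medium – pH 7.5 Hepes buffer with CHAPS, BSA, DTT · Also added – cytochrome c with DEVD-Rh110 · Times – 30 min compound preincubation, 50 min activation, room temperature · Technique – Rh110 fluorescence intensity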
UCH37 inh: human UCH37 deubiquitinating enzyme inhibition; purified proteasome/UCH37, Ub-AMC cleavage fluorescence; AID 588478; 0.33% of 330,000 active; Q9Y5K5; inhibition, % (test concentration not listed);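 active = mean inhibition over replicate wells above about 20%, limit read from the data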;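 note: 0% = compound-free wells with enzyme and 100% = wells lacking proteasome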
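Test system – human UCH37 enzyme supplied as purified proteasome complex · Incubation – 30 min preincubation with enzyme, 25 min cleavage at room temperature · Detection – AMC fluorescence from Ub-AMC cleavage, excitation 355 nm, emission 460 nm · Benchmarks – no-proteasome wells (full inhibition) and compound-free wells (no inhibition)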
Apaf-1 inh conf2: Apaf-1 inhibition, single-dose confirmed | shares compounds with Apaf-1 inh | reconstituted apoptosome, caspase-3 DEVD-Rh110 fluorescence | inhibition, % at 20 µM | 25% of 1,800 active | AID 504614;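 active = mean inhibition of at least 40% at 20 µM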;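 note: plate controls were DMSO wells for no effect and DEVD-CHO caspase inhibitor control wells for full effect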
Rh110 quench: interferes with Rh110 fluorescence, flagging false Apaf-1 inhibitors | shares compounds with Apaf-1 inh | Rh110 fluorescence interference, quenched caspase reaction | activation (fluorescence interference), % at 20 µM | 1,800 tested, under 10 active;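 active = signal rise of 40% or more at 20 µM, treated as a fluorescence artifact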
Fluor interf inh: Apaf-1 inhibitor counter-screen fluorescence artifact | AID 588538 | 460 tested, under 10 active | fluorescence interference counterscreen, Apaf-1 assay format | shares compounds with Apaf-1 inh | IC50, µM; call rule not given here
* = called active by the depositor; i = inactive; · = no result given. Most compounds without a hit are left out; they make up all but 1.5% or so of the library.

SMILES	UBC13 polyUb	PREPL inh	Apaf-1 inh	UCH37 inh	Apaf-1 inh conf2	Rh110 quench	others
CC(C)OCCCNC(=O)c1cc2c(=O)n(C)c3ccccc3c2n1C	-4	-4	4	-1	·	·
COCCCNC(=O)/C(C#N)=C/c1c(N2CCN(c3cccc(Cl)c3)CC2)nc2c(C)cccn2c1=O	9	18	27	7	·	·
COc1ccc2cc(C=NNC(=O)CN(c3ccccc3C)S(=O)(=O)c3ccccc3)c(Cl)nc2c1	·	·	·	i	·	·
Cn1ccc(C(=O)NN=Cc2cccnc2)n1	·	·	·	2	·	·
COC(=O)CCC(=O)OC1(C)C(=O)C2=CN(c3ccccc3)C(c3ccc(OC)cc3)=CC2=C(Br)C1=O (stereo not drawn)	-102	30	23	2	·	·
O=C1C2C3CC(C2C(=O)N1c1cccc(Cl)c1)[C@H](O)C3O (stereo partly drawn)	2	15	-26	2	·	·
CCc1ccccc1OC[C@@H](O)CN[C@H]1CCCc2ccccc21	37	-48	46*	4	1	-3
COc1cc(C=NNC(=O)c2cccc([N+](=O)[O-])c2)ccc1OCc1ccc(C)cc1	·	·	·	2	·	·
Cc1cc(NC(=O)CSCC(=O)Nc2ccc(C)c(C)c2)no1	-2	14	54*	0	4	-4
CC1(OC(=O)c2ccc(Cl)nc2)C(=O)C=C2C=C3CCCN3C=C2C1=O (stereo not drawn)	-54	3	44*	5	40	6
CC(C)N1CCc2c(sc(NC(=O)c3nc4ccccc4s3)c2C(N)=O)C1	2	8	11	9	·	·
CCc1ccc(S(=O)(=O)/N=C2\C=C(Nc3ccc(C(=O)O)cc3)C(=O)c3ccccc32)cc1	-165	41	96*	·	89*	0	Fluor interf inh=>100
COc1cc(CCc2ccccc2)c(C(=O)O)c(O)c1C/C=C(/C)CCC=C(C)C	·	·	43*	15	37	18
O=C(CCCc1c[nH]c2ccccc12)NCCc1c[nH]c2ccccc12	7	19	5	3	·	·
O=C(C[C@H]1C/C=C\CC[C@H](Cc2ccc(F)cc2)C(=O)OC[C@@H]2CCCN2C1=O)N[C@H](CO)Cc1ccccc1	12	21	19	4	·	·
COC(=O)CCC(=O)OC1(C)C(=O)C=C2C=C(C3CC3)N(CCCCO)C=C2C1=O (stereo not drawn)	-51	7	64*	5	58*	2	Fluor interf inh=>100
Cc1cc(-c2n[nH]c(=S)n2N=Cc2cccc([N+](=O)[O-])c2)n[nH]1	·	·	·	1	·	·
O=C(NN=Cc1ccc(Cl)c([N+](=O)[O-])c1)c1cc(-c2ccc3c4c(cccc24)CC3)n[nH]1	·	·	·	6	·	·
O=c1cc(-c2ccccc2)oc2ccccc12	-1	-20	-1	6	·	·
O=S(=O)(NN=Cc1ccc(F)cc1)c1ccccc1	·	·	·	1	·	·
CCCCCCc1cc2cc(-c3nnc(-c4ccccc4O)o3)c(=O)oc2cc1O	-64	16	-140	-122	·	·
NC1=Nc2cccc3cccc1c23	-56	20	67*	-34	11	8
Cc1ccc(S(=O)(=O)[N-]c2nc3ccccc3nc2-n2cc[n+](CCC(C)C)c2)cc1	6	-13	-1	-83	·	·
Nc1ccc2ncccc2c1	-18	12	86*	4	19	-3
COc1cc(O)c(NC(C)=O)c2nonc12	-37	13	87*	7	23	8
SMILES	UBC13 polyUb	PREPL inh	Apaf-1 inh	UCH37 inh	Apaf-1 inh conf2	Rh110 quench	others
COc1ccc(C2CC(=NO)C(C)(C)O2)cc1 (stereo not drawn)	·	·	·	2	·	·
CCCCN(CC)CCNC(=O)c1nn(-c2ccc(OC)cc2)c(=O)c2c1c1ccccc1n2C	22	-40	-3	-11	·	·
Clc1cccc(Cl)c1CON=Cc1c(-c2ccccc2)nc2n1CCS2	·	·	·	-3	·	·
Cc1cc2cc(CNC(=S)Nc3ccc(OC(F)(F)F)cc3)ccc2n1C	-23	-2	59*	3	15	14
COc1ccc(C(=O)NNC(=S)NC(=O)c2ccc(F)cc2)cc1Br	-20	19	11	3	·	·
N=c1n(CC(=O)c2ccc(Br)s2)c2ccccc2n1Cc1ccccc1	18	-18	42*	5	23	7
CCN1CCN(C(=O)c2cn(CCOC)c(=O)c3c2c2ccccc2n3C)CC1	7	-4	-9	-88	·	·
N#Cc1c(N2CCCC(O)C2)nc(N)c2c(N)nc3c(c12)CC(=O)N3C12CC3CC(CC(C3)C1)C2 (stereo not drawn)	-22	23	98*	-57	44*	6	Fluor interf inh=>100
CC(=O)c1nn(-c2ccccc2)cc1C(=O)c1ccc(C)cc1	-6	-7	7	7	·	·
COC(=O)CCC(=O)OC1(C)C(=O)C2=CN(CCCOC(C)C)C(c3ccc(OC)cc3)=CC2=C(Br)C1=O (stereo not drawn)	-87	33	79*	3	71*	5	Fluor interf inh=>100
CCOc1cccc(CNc2ccc(O)cc2)c1OCc1ccccc1Cl	4	30	97*	4	26	8
Oc1c(CNc2ccccc2)cc(COCc2ccccc2)c2cccnc12	-29	17	12	-1	·	·
COc1ccc(/C=C2/C(=O)N(c3ccccc3)N=C2C)cc1	-36	12	96*	5	16	-2
CCOc1cc(C(=O)NN=Cc2ccsc2)cc(OCC)c1OCC	·	·	·	-2	·	·
CCCCOc1ccc(C(=O)NCC(=O)NCC(c2cccs2)N2CCOCC2)cc1 (stereo not drawn)	18	6	41*	2	42*	13	Fluor interf inh=>100
OCCN(CCO)c1ccc(C(c2ccc(Cl)cc2)c2ccc(N(CCO)CCO)cc2Cl)c(Cl)c1	-20	17	-9	2	·	·
CC1CN(C(=O)c2cccc(S(=O)(=O)NCc3ccccc3)c2)CC(C)O1 (stereo not drawn)	15	18	54*	3	35	3
CN(C)CCNC(=O)C(=O)NCC1OCCN1S(=O)(=O)c1cc(F)ccc1F (stereo not drawn)	24	0	47*	2	21	5
NC(=O)CSc1nc2scc(-c3ccc(Cl)cc3)c2c(=O)n1Cc1ccccc1	-16	3	47*	5	18	2
CCOC(=O)c1nn(-c2ccccc2C)c(=O)c2c(N)scc12	1	4	47*	-1	12	-15
CCC12CCCN3CCc4c(n(c5ccccc45)C(O)(C(=O)OC)C1)C32 (stereo not drawn)	-10	10	41*	-3	18	0
